Laboratory results from ChEMBL document CHEMBL5058577, “EUbOPEN Chemogenomics Library 2 (Multiplex)” (2022).

System: Fibroblast
Experiment: Multiplex assay against human fibroblast
Type: toxicity, cell-based
Summary of the method: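 Cells stained live at seeding with Hoechst33342, BioTracker Green Microtubule Cytoskeleton Dye, MitoTracker Red and Annexin V Alexa Fluor 680 were imaged on a CQ1 microscope at 37°C and 5% CO2 after compound addition. Their classification by CellPathfinder machine-learning gating ran from Hoechst high-intensity objects versus normal cells, to healthy, pyknosed or fragmented nuclei among normal cells, to mitotic or apoptotic among pyknosed cells. Tubulin, mitochondrial-mass and membrane-permeability phenotypes are per cents of healthy-nucleus cells.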

[1] = 12 h, 1 µM, compound concentration 1 uM, replicate 1
[2] = 12 h, 1 µM, compound concentration 1 uM, replicate 2
[3] = 12 h, 10 µM, compound concentration 10 uM, replicate 1
[4] = 12 h, 10 µM, compound concentration 10 uM, replicate 2
[5] = 24 h, 1 µM, compound concentration 1 uM, replicate 1
[6] = 24 h, 1 µM, compound concentration 1 uM, replicate 2
[7] = 24 h, 10 µM, compound concentration 10 uM, replicate 1
[8] = 24 h, 10 µM, compound concentration 10 uM, replicate 2
[9] = 48 h, 1 µM, compound concentration 1 uM, replicate 1
[10] = 48 h, 1 µM, compound concentration 1 uM, replicate 2
[11] = 48 h, 10 µM, compound concentration 10 uM, replicate 1
[12] = 48 h, 10 µM, compound concentration 10 uM, replicate 2

O=C(NCCNCC(O)COc1ccc(O)cc1)N1CCOCC1.O=C(NCCNCC(O)COc1ccc(O)cc1)N1CCOCC1.O=C(O)/C=C/C(=O)O (centres undefined) [XAMOTEROL FUMARATE]
Population Apoptotic (%) [1]: 63%
Population Fragmented Nuclei (%) [1]: 15%
Population Healthy Nuclei (%) [1]: 67%
Population Hoechst High Intensity Objects (%) [1]: 2%
Population Membrane Permeable-Phenotype (%) [1]: 1%
Population Mitochondria Different-Phenotype (%) [1]: 4%
Population Mitotic Cells (%) [1]: 36%
Population Normal (%) [1]: 97%
Population Pyknosed Nuclei (%) [1]: 17%
Population Tubulin-Different-Phenotype (%) [1]: 24%
Total Cell Count [1]: 114
Population Apoptotic (%) [2]: 43%
Population Fragmented Nuclei (%) [2]: 23%
Population Healthy Nuclei (%) [2]: 53%
Population Hoechst High Intensity Objects (%) [2]: 4%
Population Membrane Permeable-Phenotype (%) [2]: 16%
Population Mitochondria Different-Phenotype (%) [2]: 7%
Population Mitotic Cells (%) [2]: 56%
Population Normal (%) [2]: 95%
Population Pyknosed Nuclei (%) [2]: 23%
Population Tubulin-Different-Phenotype (%) [2]: 55%
Total Cell Count [2]: 167
Population Apoptotic (%) [3]: 30%
Population Fragmented Nuclei (%) [3]: 21%
Population Healthy Nuclei (%) [3]: 64%
Population Hoechst High Intensity Objects (%) [3]: 4%
Population Membrane Permeable-Phenotype (%) [3]: 2%
Population Mitochondria Different-Phenotype (%) [3]: 5%
Population Mitotic Cells (%) [3]: 70%
Population Normal (%) [3]: 95%
Population Pyknosed Nuclei (%) [3]: 14%
Population Tubulin-Different-Phenotype (%) [3]: 32%
Total Cell Count [3]: 143
Population Apoptotic (%) [4]: 17%
Population Fragmented Nuclei (%) [4]: 30%
Population Healthy Nuclei (%) [4]: 49%
Population Hoechst High Intensity Objects (%) [4]: 5%
Population Membrane Permeable-Phenotype (%) [4]: 4%
Population Mitochondria Different-Phenotype (%) [4]: 11%
Population Mitotic Cells (%) [4]: 82%
Population Normal (%) [4]: 94%
Population Pyknosed Nuclei (%) [4]: 20%
Population Tubulin-Different-Phenotype (%) [4]: 43%
Total Cell Count [4]: 154
Population Apoptotic (%) [5]: 68%
Population Fragmented Nuclei (%) [5]: 20%
Population Healthy Nuclei (%) [5]: 63%
Population Hoechst High Intensity Objects (%) [5]: 1%
Population Membrane Permeable-Phenotype (%) [5]: 2%
Population Mitochondria Different-Phenotype (%) [5]: 2%
Population Mitotic Cells (%) [5]: 31%
Population Normal (%) [5]: 98%
Population Pyknosed Nuclei (%) [5]: 15%
Population Tubulin-Different-Phenotype (%) [5]: 25%
Total Cell Count [5]: 121
Population Apoptotic (%) [6]: 50%
Population Fragmented Nuclei (%) [6]: 28%
Population Healthy Nuclei (%) [6]: 52%
Population Hoechst High Intensity Objects (%) [6]: 2%
Population Membrane Permeable-Phenotype (%) [6]: 18%
Population Mitochondria Different-Phenotype (%) [6]: 6%
Population Mitotic Cells (%) [6]: 50%
Population Normal (%) [6]: 97%
Population Pyknosed Nuclei (%) [6]: 19%
Population Tubulin-Different-Phenotype (%) [6]: 63%
Total Cell Count [6]: 149
Population Apoptotic (%) [7]: 62%
Population Fragmented Nuclei (%) [7]: 20%
Population Healthy Nuclei (%) [7]: 67%
Population Hoechst High Intensity Objects (%) [7]: 1%
Population Membrane Permeable-Phenotype (%) [7]: 0%
Population Mitochondria Different-Phenotype (%) [7]: 0%
Population Mitotic Cells (%) [7]: 37%
Population Normal (%) [7]: 98%
Population Pyknosed Nuclei (%) [7]: 12%
Population Tubulin-Different-Phenotype (%) [7]: 31%
Total Cell Count [7]: 135
Population Apoptotic (%) [8]: 42%
Population Fragmented Nuclei (%) [8]: 34%
Population Healthy Nuclei (%) [8]: 54%
Population Membrane Permeable-Phenotype (%) [8]: 5%
Population Mitochondria Different-Phenotype (%) [8]: 8%
Population Mitotic Cells (%) [8]: 57%
Population Pyknosed Nuclei (%) [8]: 11%
Population Tubulin-Different-Phenotype (%) [8]: 41%
Total Cell Count [8]: 172
Population Apoptotic (%) [9]: 65%
Population Fragmented Nuclei (%) [9]: 27%
Population Healthy Nuclei (%) [9]: 57%
Population Hoechst High Intensity Objects (%) [9]: 1%
Population Membrane Permeable-Phenotype (%) [9]: 1%
Population Mitochondria Different-Phenotype (%) [9]: 2%
Population Mitotic Cells (%) [9]: 35%
Population Normal (%) [9]: 98%
Population Pyknosed Nuclei (%) [9]: 15%
Population Tubulin-Different-Phenotype (%) [9]: 21%
Total Cell Count [9]: 131
Population Apoptotic (%) [10]: 40%
Population Fragmented Nuclei (%) [10]: 42%
Population Healthy Nuclei (%) [10]: 46%
Population Hoechst High Intensity Objects (%) [10]: 2%
Population Membrane Permeable-Phenotype (%) [10]: 7%
Population Mitochondria Different-Phenotype (%) [10]: 4%
Population Mitotic Cells (%) [10]: 60%
Population Normal (%) [10]: 97%
Population Pyknosed Nuclei (%) [10]: 10%
Population Tubulin-Different-Phenotype (%) [10]: 65%
Total Cell Count [10]: 140
Population Apoptotic (%) [11]: 56%
Population Fragmented Nuclei (%) [11]: 25%
Population Healthy Nuclei (%) [11]: 62%
Population Hoechst High Intensity Objects (%) [11]: 4%
Population Membrane Permeable-Phenotype (%) [11]: 1%
Population Mitochondria Different-Phenotype (%) [11]: 3%
Population Mitotic Cells (%) [11]: 43%
Population Normal (%) [11]: 95%
Population Pyknosed Nuclei (%) [11]: 11%
Population Tubulin-Different-Phenotype (%) [11]: 33%
Total Cell Count [11]: 144
Population Apoptotic (%) [12]: 52%
Population Fragmented Nuclei (%) [12]: 33%
Population Healthy Nuclei (%) [12]: 54%
Population Hoechst High Intensity Objects (%) [12]: 3%
Population Membrane Permeable-Phenotype (%) [12]: 6%
Population Mitochondria Different-Phenotype (%) [12]: 4%
Population Mitotic Cells (%) [12]: 47%
Population Normal (%) [12]: 96%
Population Tubulin-Different-Phenotype (%) [12]: 48%
Total Cell Count [12]: 157
